# Data: ChEMBL document CHEMBL1143122, “Novel analogs of D-e-MAPP and B13. Part 1: synthesis and evaluation as potential anticancer agents” (Bioorg Med Chem, 2008)
# Tested on: MCF7
# Test: Antiproliferative activity against human MCF7 cells after 48 hrs
# Format: functional, cell-based
# Conditions: MCF7, 48 h
row,IC50 [µM],Compound
1,> 10,CCCCCCCCCCCCNC(=O)N[C@@H](CO)[C@@H](O)c1ccc([N+](=O)[O-])cc1
2,20,CCCCCCCCCCCCCC(=O)N[C@H](CO)[C@H](O)c1ccc(NC(=O)CCCCC[n+]2ccccc2)cc1.[Br-]
3,> 10,CCCCCCCCCCCCCC(=O)N(C)[C@@H](C)[C@H](O)c1ccccc1
4,> 10,CCCCCCCCCCCCNC(=O)N[C@@H](C)[C@H](O)c1ccccc1
5,30,CCCCCCCCCCCCCC(=O)N[C@H](C)[C@@H](O)c1ccccc1
6,> 10,CCCCCCCCCCCCNC(=O)N[C@H](CO)[C@H](O)c1ccc([N+](=O)[O-])cc1
7,> 10,CCCCCCCCCCCCNC(=O)N[C@H](C)[C@@H](O)c1ccccc1
8,> 10,CCCCCCCCCCCCCC(=O)N(C)[C@H](C)[C@@H](O)c1ccccc1
9,> 10,CCCCCCCCCCCCCC(=O)N(C)[C@@H](C)[C@@H](O)c1ccccc1
10,14,CCCCCCCCCCCCCC(=O)N[C@H](CO)[C@H](O)c1ccc([N+](=O)[O-])cc1
11,> 10,CCCCCCCCCCCCCC(=O)N(C)[C@H](C)[C@H](O)c1ccccc1

row,Compound,IC50 [µM]
1,CCCCCCCCCCCCN[C@H](C)[C@@H](O)c1ccccc1,9

# Tested on: MCF7
# Test: Drug level in human MCF7 cells at 10 uM per 10^6 cells after 0.5 hrs
# Format: ADME, cell-based
# Conditions: mcf7, 0.5 h
# Summary of the method: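 MCF7 cells kept in RPMI 1640 with 10% fetal calf serum at 37 °C, 5% CO2, then treated with 10 μM analog. Intracellular analog measured over time by HPLC-MS in positive-ion MRM mode. Quantified against calibration curves made by spiking an artificial matrix with standards plus internal standard, using analyte/IS peak-area ratios and linear regression. Reported as pmol per 1×10^6 cells.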
row,Drug uptake [pmol],Compound
1,800,CCCCCCCCCCCCCC(=O)N[C@H](CO)[C@H](O)c1ccc(NC(=O)CCCCC[n+]2ccccc2)cc1.[Br-]
